In ChEMBL document CHEMBL1134290, “A novel anti-ischemic ATP-sensitive potassium channel (K(ATP)) opener without vasorelaxation: N-(6-aminobenzopyranyl)-N'-benzyl-N' '-cyanoguanidine analogue” (J Med Chem, 2001):

Experiments:
Rattus norvegicus [1] = species: Rattus norvegicus; test: (§1) Reduction rate of LDH release from neuronal cells injured by iron […]; assay type: functional
In short: (§2)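 Cortical neurons from E17-18 rat embryos, cultured 7-9 days at 37 °C, 5% CO2. Serum lowered to 0.2% in MEM. Pretreated 30 min with compound in DMSO (final ≤0.2%), then FeSO4 at 50 µM final for 24 h. LDH released into medium measured; reduction of LDH release taken relative to control. Four determinations averaged.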

Rattus norvegicus [2] = test: Ratio of myocardial infarct zone to area at risk […] in ischemic myocardium damage rat model (Cardioprotective effect) at 0.3 mg/Kg; assay type: functional
In short: (§3)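 Male Sprague-Dawley rats (350-450 g), pentobarbital 75 mg/kg i.p., ventilated 60/min at 10 mL/kg, 37 °C. Vehicle or compound given via femoral vein over 30 min, with or without glibenclamide or 5-HD. Left coronary occlusion 45 min, reperfusion 90 min. Risk zone marked by Evans blue after reocclusion. LV slices stained with TTC at 37 °C, pH 7.4, 15 min. Infarct area summed, divided by AAR weight; n = 3 or more.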

Rattus norvegicus [3] = test: Ratio of myocardial infarct zone to area at risk (IZ/AAR) in ischemic myocardium damage rat model (Cardioprotective effect) at 0.3 mg/Kg; assay type: functional; in short: as §3
Rattus norvegicus [4] = species: Rattus norvegicus; test: as §1; assay type: functional, cell-based
Rattus norvegicus [5] = species: Rattus norvegicus; test: Inhibition of methoxamine-contracted rat aorta (Vasorelaxant potency); assay type: functional
In short: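 Rat aortic rings (Sprague-Dawley, 350-450 g; 3 mm rings, adipose removed) held in oxygenated modified Krebs-Henseleit PSS at 37 °C under 2 g resting tension, stabilised 1 h. Once methoxamine contraction reached a maintained maximum, compound added cumulatively at 1, 3, 10, 30 µM. Relaxation taken as change in maximal methoxamine constriction and plotted as concentration-relaxation curve.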

Rattus norvegicus [6] = species: Rattus norvegicus; test: Reduction rate of LDH release from rat neuronal cells injured by iron […]; assay type: functional; in short: as §2
Rattus norvegicus [7] = test: Ratio of myocardial infarct zone to area at risk […] in ischemic myocardium damage rat model (Cardioprotective effect) at 0.1 mg/Kg; assay type: functional; in short: as §3
Rattus norvegicus [8] = test: Ratio of myocardial infarct zone to area at risk […] in ischemic myocardium damage rat model (Cardioprotective effect) at 1 mg/Kg; assay type: functional; in short: as §3
Rattus norvegicus [9] = test: Ratio of myocardial infarct zone to area at risk […] in ischemic myocardium damage rat model (Cardioprotective effect) in the presence of 5-HD (10 mg/kg); assay type: functional; in short: as §3
Rattus norvegicus [10] = test: Ratio of myocardial infarct zone to area at risk […] in ischemic myocardium damage rat model (Cardioprotective effect) in the presence of Gliben 1 mg/kg; assay type: functional; in short: as §3
Rattus norvegicus [11] = test: Ratio of myocardial infarct zone to area at risk (IZ/AAR) in ischemic myocardium damage rat model (Cardioprotective effect) in the presence of 5-HD (10 mg/kg); assay type: functional; in short: as §3
Rattus norvegicus [12] = test: Ratio of myocardial infarct zone to area at risk (IZ/AAR) in ischemic myocardium damage rat model (Cardioprotective effect) in the presence of Gliben 1 mg/kg; assay type: functional; in short: as §3
Rattus norvegicus [13] = test: Ratio of myocardial infarct zone to area at risk(IZ/AAR)in ischemic myocardium damage rat model (Cardioprotective effect) at 0.1 mg/kg; assay type: functional; in short: as §3
Rattus norvegicus [14] = test: Ratio of myocardial infarct zone to area at risk(IZ/AAR)in ischemic myocardium damage rat model (Cardioprotective effect) at 0.3 mg/kg; Not determined; assay type: functional; in short: as §3
Rattus norvegicus [15] = test: Ratio of myocardial infarct zone to area at risk(IZ/AAR)in ischemic myocardium damage rat model (Cardioprotective effect) at 1 mg/kg; Not determined; assay type: functional; in short: as §3

Row | Structure (SMILES) | inhibition at 30 µM (Rattus norvegicus [1]) [%] | Effect (Rattus norvegicus [2]) [%] | Effect (Rattus norvegicus [3]) [%] | further results
1 | COC(OC)[C@]1(C)Oc2ccc([N+](=O)[O-])cc2[C@@H](N/C(=N/C#N)NCc2ccccc2)[C@@H]1O | 37 | – | – | –
2 | COC(OC)[C@@]1(C)Oc2ccc(N)cc2[C@H](/N=C(\NC#N)NCc2ccccc2)[C@H]1O | – | 33 | 51 | IC50 (Rattus norvegicus [4]): 9.2 µM
3 | COC(OC)[C@]1(C)Oc2ccc(NC(C)=O)cc2[C@H](/N=C(\NC#N)NCc2ccccc2)[C@@H]1O | 25 | 41 | 45 | –
4 | COC(OC)[C@]1(C)Oc2ccc([N+](=O)[O-])cc2[C@@H](/N=C(\NC#N)Nc2ccc(Cl)cc2)[C@@H]1O | 61 | 37 | 52 | IC50 (Rattus norvegicus [5]; Rattus norvegicus, Aorta): 17.5 µM
5 | CC1(C)COC([C@]2(C)Oc3ccc(N)cc3[C@H](/N=C(\NC#N)NCc3ccccc3)[C@@H]2O)OC1 | 60 | 42 | 56 | –
6 | COC(OC)[C@]1(C)Oc2ccc([N+](=O)[O-])cc2[C@@H](/N=C(\NC#N)Nc2cccc(Cl)c2)[C@@H]1O | 70 | 47 | 40 | IC50 (Rattus norvegicus [5]; Rattus norvegicus, Aorta): 30.5 µM
7 | COc1ccc(N/C(=N/[C@H]2c3cc([N+](=O)[O-])ccc3O[C@@](C)(C(OC)OC)[C@H]2O)NC#N)cc1 | 45 | 38 | 43 | –
8 | COC(OC)[C@]1(C)Oc2ccc(N)cc2[C@@H](/N=C(\NC#N)NCc2ccccc2)[C@@H]1O | – | 39 | 46 | IC50 (Rattus norvegicus [4]): 8 µM
9 | COC(OC)[C@]1(C)Oc2ccc(N)cc2[C@H](/N=C(\NC#N)NCc2ccccc2)[C@H]1O | – | 38 | 51 | IC50 (Rattus norvegicus [4]): 4.1 µM
10 | CC1(C)Oc2ccc(C#N)cc2[C@@H](/N=C(\NC#N)Nc2ccc(Cl)cc2)[C@@H]1O | – | 39 | 39 | inhibition at 30 µM (Rattus norvegicus [6]): 20%; IC50 (Rattus norvegicus [5]; Rattus norvegicus, Aorta): 3.2 µM
11 | COC(OC)C1(C)Oc2ccc([N+](=O)[O-])cc2C(/N=C(\NC#N)Nc2ccc(Cl)cc2)[C@@H]1O (single isomer, unassigned) | 58 | 46 | 46 | –
12 | COC(OC)C1(C)Oc2ccc([N+](=O)[O-])cc2C(/N=C(\NC#N)NCc2ccccc2)[C@@H]1O (single isomer, unassigned) | 7 | 37 | 49 | –
13 | CC1(C2OCCO2)Oc2ccc(N)cc2C(/N=C(\NC#N)NCc2ccccc2)[C@@H]1O (single isomer, unassigned) | 3.6 | 32 | 52 | –
14 | COC(OC)C1(C)Oc2ccc(NS(C)(=O)=O)cc2C(/N=C(\NC#N)NCc2ccccc2)[C@@H]1O (single isomer, unassigned) | 10 | 35 | 43 | –
15 | COc1ccc(CN/C(=N/C2c3cc(N)ccc3OC(C)(C(OC)OC)[C@H]2O)NC#N)cc1 (single isomer, unassigned) | – | 37 | 42 | IC50 (Rattus norvegicus [4]): 4.1 µM
16 | COC(OC)C1(C)Oc2ccc(N)cc2C(/N=C(\NC#N)NCc2ccccc2)[C@@H]1O (single isomer, unassigned) | – | 35 | 37 | Effect (Rattus norvegicus [7]): 34%; Effect (Rattus norvegicus [8]): 35%; Effect (Rattus norvegicus [9]): 35%; Effect (Rattus norvegicus [10]): 33%; Effect (Rattus norvegicus [11]): 46%; Effect (Rattus norvegicus [12]): 51%; Effect (Rattus norvegicus [13]): 42%; Effect (Rattus norvegicus [14]): 37%; Effect (Rattus norvegicus [15]): 34%; IC50 (Rattus norvegicus [4]): 2.2 µM
17 | COC(OC)C1(C)Oc2ccc([N+](=O)[O-])cc2C(N/C(=N/C#N)NCc2ccccc2)[C@H]1O (single isomer, unassigned) | – | – | – | IC50 (Rattus norvegicus [5]; Rattus norvegicus, Aorta): 7.3 µM
18 | COC(OC)[C@@]1(C)Oc2ccc([N+](=O)[O-])cc2C(N/C(=N/C#N)NCc2ccccc2)[C@H]1O (single isomer, unassigned) | – | 38 | 49 | IC50 (Rattus norvegicus [5]): 9.8 µM
